Assay results: publication PMC2865185 (The FEBS journal, 2009)
Positions count from the first letter of the chain named. Where two headings read alike, the source gives them in different places.

Legend:
[1] = target: T1, EphA3 kinase domain (wild-type) (Homo sapiens, UniProt P29320); experiment: ADP-Quest kinase assay, wild-type EphA3 kinase domain; type: biochemical; conditions: for kcat/Km / kcat: 200 µM ATP, room temperature, ADP-Quest; for kcat: ± SD from two independent experiments, in duplicate
T1 sequence (P29320 621-882 limits assumed): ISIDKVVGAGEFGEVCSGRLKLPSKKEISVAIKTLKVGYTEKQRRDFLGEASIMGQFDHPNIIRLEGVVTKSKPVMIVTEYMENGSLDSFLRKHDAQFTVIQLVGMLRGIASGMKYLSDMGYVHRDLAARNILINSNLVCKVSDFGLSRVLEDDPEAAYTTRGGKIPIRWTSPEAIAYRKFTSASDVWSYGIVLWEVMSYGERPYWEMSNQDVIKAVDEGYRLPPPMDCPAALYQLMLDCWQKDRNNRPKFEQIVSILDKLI
In short: (§1)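 EphA3 kinase domain, wild-type or point mutant made by site-directed mutagenesis, expressed in E. coli BL21 Gold (DE3). His-tag purified, thrombin-cleaved, gel-filtered, then autophosphorylated with 10 mM each ATP and MgCl2; free nucleotide removed by anion exchange. ADP-Quest fluorescence (ex 530/em 590 nm) at room temperature. Peptide 1–4000 µM, ATP 200 µM, enzyme 10 nM–5 µM. Duplicates, background-ADP corrected. Km/Vmax from Michaelis–Menten fit; SD from two independent experiments.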

[2] = target: T2, EphA3(K785E) (Homo sapiens, UniProt P29320, K785E); experiment: ADP-Quest kinase assay, EphA3 K785E mutant; type: biochemical
T2 sequence (P29320 577-947 K785E limits assumed): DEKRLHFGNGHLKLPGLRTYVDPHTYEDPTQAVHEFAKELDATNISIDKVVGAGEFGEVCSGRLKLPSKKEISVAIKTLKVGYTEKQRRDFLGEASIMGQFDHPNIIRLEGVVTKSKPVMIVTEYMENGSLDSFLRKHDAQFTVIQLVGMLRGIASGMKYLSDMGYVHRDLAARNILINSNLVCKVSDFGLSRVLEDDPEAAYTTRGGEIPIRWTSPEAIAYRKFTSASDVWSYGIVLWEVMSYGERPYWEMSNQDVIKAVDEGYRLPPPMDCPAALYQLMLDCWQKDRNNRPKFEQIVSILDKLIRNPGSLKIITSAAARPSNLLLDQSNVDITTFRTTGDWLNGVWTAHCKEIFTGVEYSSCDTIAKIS
In short: as §1

[3] = target: T3, EphA3(N830A) (Homo sapiens, UniProt P29320, N830A); experiment: ADP-Quest kinase assay, EphA3 N830A mutant; type: biochemical; conditions: for kcat/Km / Km / kcat: 200 µM ATP, room temperature, ADP-Quest; for Km / kcat: peptide 1 to 4000 µM, ± SD from two independent experiments, in duplicate
T3 sequence (P29320 621-882 N830A limits assumed): T1 sequence (P29320 621-882 limits assumed) with N210A
In short: as §1

[4] = target: T4, EphB3 (Homo sapiens, UniProt P54753); experiment: Isoform specificity of EPHOPT, EphB3; type: biochemical; conditions: in words
T4 sequence (P54753 633-896 limits assumed): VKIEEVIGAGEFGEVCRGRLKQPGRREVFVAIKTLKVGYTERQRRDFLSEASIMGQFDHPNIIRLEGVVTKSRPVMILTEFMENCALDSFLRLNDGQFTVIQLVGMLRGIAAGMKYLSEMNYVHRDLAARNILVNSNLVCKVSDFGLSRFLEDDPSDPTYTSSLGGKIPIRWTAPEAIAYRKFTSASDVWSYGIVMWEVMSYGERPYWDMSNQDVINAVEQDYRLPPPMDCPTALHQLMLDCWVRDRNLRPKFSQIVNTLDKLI
In short: (§2)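 Each kinase prepared by target. EphA5, EphA7 and EphB3 were autophosphorylated with 10 mM each ATP and MgCl2, then freed of nucleotide by anion exchange. EphB2 and EphB4 were bought in active form and used unmodified. ADP-Quest fluorescence read-out (ex 530/em 590 nm) at room temperature. Peptide substrate 1–4000 µM, ATP 200 µM, enzyme 10 nM–5 µM. Duplicates, background-corrected. Kinetic constants from Michaelis–Menten fit.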

[5] = target: T5, EphB4 (Homo sapiens, UniProt P54760); experiment: Isoform specificity of EPHOPT, EphB4; type: biochemical; conditions: in words; EphB4, non-arginine at position 782
T5 sequence (P54760 615-899 limits assumed): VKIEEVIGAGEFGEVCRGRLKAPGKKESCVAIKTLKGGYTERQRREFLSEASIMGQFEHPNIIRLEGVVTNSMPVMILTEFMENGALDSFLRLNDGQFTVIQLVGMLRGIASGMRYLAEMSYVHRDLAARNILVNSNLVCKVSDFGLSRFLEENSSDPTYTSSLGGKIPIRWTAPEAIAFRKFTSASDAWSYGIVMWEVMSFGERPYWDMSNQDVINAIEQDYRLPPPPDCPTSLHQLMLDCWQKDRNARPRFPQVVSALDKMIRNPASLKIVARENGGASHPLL
In short: as §2

[6] = target: T6, EphA7 (Homo sapiens, UniProt Q15375); experiment: Isoform specificity of EPHOPT, EphA7; type: biochemical; conditions: in words; EphA7, non-arginine at position 782
T6 sequence (Q15375 633-894 limits assumed): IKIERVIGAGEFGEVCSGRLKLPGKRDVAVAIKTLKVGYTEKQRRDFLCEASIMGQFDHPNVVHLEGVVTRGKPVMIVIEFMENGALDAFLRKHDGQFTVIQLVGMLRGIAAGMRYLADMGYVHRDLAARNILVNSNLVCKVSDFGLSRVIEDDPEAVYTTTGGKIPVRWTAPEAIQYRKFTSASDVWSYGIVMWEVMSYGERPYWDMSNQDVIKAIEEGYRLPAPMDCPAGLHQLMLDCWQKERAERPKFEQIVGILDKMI
In short: as §2

[7] = Aqueous solubility of peptide; type: physicochemical; conditions: aqueous buffer
[8] = target: T7, EphB2 (Homo sapiens, UniProt P29323); experiment: Isoform specificity of EPHOPT, EphB2; type: biochemical; conditions: in words; EphB2, non-arginine at position 782
T7 sequence (P29323 621-884 limits assumed): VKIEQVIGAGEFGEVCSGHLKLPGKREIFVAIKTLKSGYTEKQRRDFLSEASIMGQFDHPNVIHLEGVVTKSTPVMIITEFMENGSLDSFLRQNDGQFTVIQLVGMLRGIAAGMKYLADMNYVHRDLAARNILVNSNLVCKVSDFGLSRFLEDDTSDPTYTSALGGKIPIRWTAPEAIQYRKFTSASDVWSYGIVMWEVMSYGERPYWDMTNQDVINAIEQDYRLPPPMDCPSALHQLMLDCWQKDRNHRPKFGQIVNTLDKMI
In short: as §2

[9] = system: EphA5, EphA7, EphB3, EphB4, EphB2 (relative to EphA3); experiment: Isoform specificity of EPHOPT, other EPH kinase domains; type: biochemical
In short: as §2

[10] = system: EphA3 kinase domain; conditions: juxtamembrane peptide, ref [20], cited from earlier work
[11] = EphA3(K785E), 200 µM ATP, room temperature, ADP-Quest, ± SD from two independent experiments, in duplicate
[12] = EphA3 K785E mutant, 200 µM ATP, room temperature, ADP-Quest
[13] = EphA3 K785E mutant, peptide 1 to 4000 µM, 200 µM ATP, room temperature, ADP-Quest, ± SD from two independent experiments, in duplicate
[14] = relative to juxtamembrane peptide
[15] = EphA3(N830A) relative to wild-type

KQWDNYEKIW [OPTYK] gave a kcat/Km [1] of 34270 M⁻¹ s⁻¹ and a kcat ([1]; peptide 1 to 4000 µM) of 220 ± 27 min⁻¹.
With KQWDNYEFIW [OPTYF] the kcat/Km ([2]; EphA3(K785E), 200 µM ATP, room temperature, ADP-Quest) was 0.155 µM/min, the kcat [2, 11] was 0.383 ± 0.13 s⁻¹ and the kcat/Km [2, 12] was 2580 M⁻¹ s⁻¹. The kcat [2, 13] was 0.383 ± 0.13 s⁻¹, the kcat/Km [1] was 233880 M⁻¹ s⁻¹ and the kcat [1] was 421 ± 30 min⁻¹. For the same substance, the kcat ([1]; peptide 1 to 4000 µM) was 421 ± 30 min⁻¹, the “relative change in Km” value ([1]; relative to EPHOPT) was ~ 2 -fold and the “relative change in kcat” value ([1]; relative to EPHOPT) was ~ 2 -fold. For the same substance, the “weaker affinity (relative to EPHOPT)” value ([3]; EphA3(N830A), OPTYF versus EPHOPT) was 5 -fold, the kcat/Km ([3]; EphA3 N830A mutant) was 3280 M⁻¹ s⁻¹ and the Km ([3]; EphA3 N830A mutant) was 152 ± 35 µM. The kcat ([3]; EphA3 N830A mutant) was 0.5 ± 0.0233 s⁻¹.
For KQWDNYEpYIW [EPHOPT], the “catalytic efficiency of EphB3 relative to EphA5” value [4] was “nearly as efficient as EphA5”, the “substrate affinity at EphB3 relative to EphA3” value [4] was “nearly identical substrate affinity as EphA3” and the “decrease in catalytic efficiency” value ([2]; EphA3(K785E) relative to wild-type) was 260 -fold. The “negative effect on Km” value ([2]; EphA3(K785E) relative to wild-type enzyme) was “about an order of magnitude”, the kcat [2, 11] was 0.567 ± 0.012 s⁻¹ and the kcat/Km [2, 12] was 3020 M⁻¹ s⁻¹. The Km [2, 13] was 188 ± 64 µM, the kcat [2, 13] was 0.567 ± 0.012 s⁻¹ and the “catalytic efficiency (EphB4)” value [5] was “lower catalytic efficiencies”. It also gave a kcat/Km [1] of 787030 M⁻¹ s⁻¹, a kcat [1] of 850 ± 44 per minute and a kcat ([1]; peptide 1 to 4000 µM) of 850 ± 44 min⁻¹. For the same substance, the “drop in Km” value [1, 14] was “almost two orders of magnitude”, the “increase in catalytic efficiency” value [1, 14] was “over 200 -fold” and the increase in kcat [1, 14] was 4 -fold. For the same substance, the “catalytic efficiency (EphA7)” value [6] was “lower catalytic efficiencies”, the solubility [7] was at least 100000 µM and the “catalytic efficiency (EphB2)” value [8] was “lower catalytic efficiencies”. The “rank order of catalytic efficiency across isoforms” value ([9]; EphA3 and five other EPH kinases, Supplemental Table S2) was “EphA3>EphA5≅EphB3>>EphA7≅EphB4>>EphB2”, the “selectivity for EphA3 over other EPH kinases” value ([9]; in words) was “mildly to strongly selective for EphA3” and the “decrease in catalytic efficiency” value [3, 15] was “more than one order of magnitude decrease”. For the same substance, the “decrease in kcat/Km” value [3, 15] was 56 -fold, the kcat/Km ([3]; EphA3(N830A)) was 0.835 µM/min and the kcat/Km ([3]; EphA3 N830A mutant) was 13900 M⁻¹ s⁻¹. It also gave a Km ([3]; EphA3 N830A mutant) of 39.5 ± 0.7 µM and a kcat ([3]; EphA3 N830A mutant) of 0.55 ± 0.0233 s⁻¹.
In the case of “D^598PHTYEDPTQ^606 [juxtamembrane EphA3 peptide]”, the Km ([10]; EphA3 kinase domain) is listed as 1000 ± 20 µM, the catalytic efficiency ([10]; EphA3 kinase domain) is listed as 200 min⁻¹ mM⁻¹ and the kcat ([10]; EphA3 kinase domain) is listed as 199 ± 9 min⁻¹. For the same substance, the kcat ([10]; quoted for comparison with EPHOPT) was 199 per minute.
